Laboratory results published in ChEMBL document CHEMBL4689842, “EUbOPEN Chemogenomics Library wave 1” (2021).

Tested on: Fibroblast
Test: Multiplex assay against human fibroblast
Type: toxicity, cell-based
In short: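 Tubulin, mitochondrial-mass and membrane-permeability phenotypes are per cents of healthy-nucleus cells. Cells were gated by CellPathfinder machine learning into Hoechst high-intensity objects or normal cells, normal cells into healthy, pyknosed or fragmented nuclei, and pyknosed cells into mitotic or apoptotic. Before that, live cells stained at seeding with Hoechst33342, BioTracker Green Microtubule Cytoskeleton Dye, MitoTracker Red and Annexin V Alexa Fluor 680 were imaged on a CQ1 microscope at 37°C and 5% CO2 after compound addition.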

[1] = 12 h, 1 µM, compound concentration 1 uM, replicate 1
[2] = 12 h, 1 µM, compound concentration 1 uM, replicate 2
[3] = 12 h, 10 µM, compound concentration 10 uM, replicate 1
[4] = 12 h, 10 µM, compound concentration 10 uM, replicate 2
[5] = 24 h, 1 µM, compound concentration 1 uM, replicate 1
[6] = 24 h, 1 µM, compound concentration 1 uM, replicate 2
[7] = 24 h, 10 µM, compound concentration 10 uM, replicate 1
[8] = 24 h, 10 µM, compound concentration 10 uM, replicate 2
[9] = 48 h, 1 µM, compound concentration 1 uM, replicate 1
[10] = 48 h, 1 µM, compound concentration 1 uM, replicate 2
[11] = 48 h, 10 µM, compound concentration 10 uM, replicate 1
[12] = 48 h, 10 µM, compound concentration 10 uM, replicate 2

Cc1cn(-c2cc(NC(=O)c3ccc(C)c(Nc4nccc(-c5cccnc5)n4)c3)cc(C(F)(F)F)c2)cn1 [NILOTINIB]
Population Apoptotic (%) [1]: 62%
Population Fragmented Nuclei (%) [1]: 36%
Population Healthy Nuclei (%) [1]: 29%
Population Hoechst High Intensity Objects (%) [1]: 8%
Population Membrane Permeable-Phenotype (%) [1]: 16%
Population Mitochondria Different-Phenotype (%) [1]: 20%
Population Mitotic Cells (%) [1]: 37%
Population Normal (%) [1]: 91%
Population Pyknosed Nuclei (%) [1]: 34%
Population Tubulin-Different-Phenotype (%) [1]: 83%
Total Cell Count [1]: 160
Population Apoptotic (%) [2]: 25%
Population Fragmented Nuclei (%) [2]: 1%
Population Healthy Nuclei (%) [2]: 86%
Population Membrane Permeable-Phenotype (%) [2]: 1%
Population Mitochondria Different-Phenotype (%) [2]: 18%
Population Mitotic Cells (%) [2]: 75%
Population Pyknosed Nuclei (%) [2]: 11%
Population Tubulin-Different-Phenotype (%) [2]: 10%
Total Cell Count [2]: 66
Population Apoptotic (%) [3]: 78%
Population Fragmented Nuclei (%) [3]: 42%
Population Healthy Nuclei (%) [3]: 46%
Population Hoechst High Intensity Objects (%) [3]: 44%
Population Membrane Permeable-Phenotype (%) [3]: 4%
Population Mitochondria Different-Phenotype (%) [3]: 0%
Population Mitotic Cells (%) [3]: 21%
Population Normal (%) [3]: 55%
Population Pyknosed Nuclei (%) [3]: 10%
Population Tubulin-Different-Phenotype (%) [3]: 2%
Total Cell Count [3]: 2441
Population Apoptotic (%) [4]: 33%
Population Fragmented Nuclei (%) [4]: 18%
Population Healthy Nuclei (%) [4]: 72%
Population Hoechst High Intensity Objects (%) [4]: 7%
Population Mitochondria Different-Phenotype (%) [4]: 61%
Population Mitotic Cells (%) [4]: 66%
Population Normal (%) [4]: 92%
Population Pyknosed Nuclei (%) [4]: 9%
Population Tubulin-Different-Phenotype (%) [4]: 63%
Total Cell Count [4]: 73
Population Apoptotic (%) [5]: 56%
Population Fragmented Nuclei (%) [5]: 32%
Population Healthy Nuclei (%) [5]: 29%
Population Hoechst High Intensity Objects (%) [5]: 13%
Population Membrane Permeable-Phenotype (%) [5]: 17%
Population Mitochondria Different-Phenotype (%) [5]: 32%
Population Mitotic Cells (%) [5]: 43%
Population Normal (%) [5]: 86%
Population Pyknosed Nuclei (%) [5]: 38%
Population Tubulin-Different-Phenotype (%) [5]: 92%
Total Cell Count [5]: 159
Population Apoptotic (%) [6]: 40%
Population Fragmented Nuclei (%) [6]: 14%
Population Healthy Nuclei (%) [6]: 79%
Population Hoechst High Intensity Objects (%) [6]: 5%
Population Membrane Permeable-Phenotype (%) [6]: 2%
Population Mitochondria Different-Phenotype (%) [6]: 20%
Population Mitotic Cells (%) [6]: 60%
Population Normal (%) [6]: 94%
Population Pyknosed Nuclei (%) [6]: 5%
Population Tubulin-Different-Phenotype (%) [6]: 12%
Total Cell Count [6]: 67
Population Apoptotic (%) [7]: 77%
Population Fragmented Nuclei (%) [7]: 45%
Population Healthy Nuclei (%) [7]: 45%
Population Hoechst High Intensity Objects (%) [7]: 50%
Population Membrane Permeable-Phenotype (%) [7]: 3%
Population Mitochondria Different-Phenotype (%) [7]: 0%
Population Mitotic Cells (%) [7]: 22%
Population Normal (%) [7]: 49%
Population Pyknosed Nuclei (%) [7]: 9%
Population Tubulin-Different-Phenotype (%) [7]: 2%
Total Cell Count [7]: 2873
Population Apoptotic (%) [8]: 0%
Population Fragmented Nuclei (%) [8]: 12%
Population Healthy Nuclei (%) [8]: 83%
Population Hoechst High Intensity Objects (%) [8]: 2%
Population Membrane Permeable-Phenotype (%) [8]: 1%
Population Mitochondria Different-Phenotype (%) [8]: 42%
Population Mitotic Cells (%) [8]: 100%
Population Normal (%) [8]: 97%
Population Pyknosed Nuclei (%) [8]: 4%
Population Tubulin-Different-Phenotype (%) [8]: 30%
Total Cell Count [8]: 93
Population Apoptotic (%) [9]: 67%
Population Fragmented Nuclei (%) [9]: 32%
Population Healthy Nuclei (%) [9]: 40%
Population Hoechst High Intensity Objects (%) [9]: 16%
Population Membrane Permeable-Phenotype (%) [9]: 10%
Population Mitochondria Different-Phenotype (%) [9]: 29%
Population Mitotic Cells (%) [9]: 32%
Population Normal (%) [9]: 83%
Population Pyknosed Nuclei (%) [9]: 26%
Population Tubulin-Different-Phenotype (%) [9]: 72%
Total Cell Count [9]: 138
Population Apoptotic (%) [10]: 100%
Population Fragmented Nuclei (%) [10]: 19%
Population Healthy Nuclei (%) [10]: 79%
Population Hoechst High Intensity Objects (%) [10]: 11%
Population Membrane Permeable-Phenotype (%) [10]: 5%
Population Mitochondria Different-Phenotype (%) [10]: 2%
Population Mitotic Cells (%) [10]: 0%
Population Normal (%) [10]: 89%
Population Pyknosed Nuclei (%) [10]: 1%
Population Tubulin-Different-Phenotype (%) [10]: 5%
Total Cell Count [10]: 100
Population Apoptotic (%) [11]: 47%
Population Fragmented Nuclei (%) [11]: 45%
Population Healthy Nuclei (%) [11]: 43%
Population Hoechst High Intensity Objects (%) [11]: 61%
Population Membrane Permeable-Phenotype (%) [11]: 4%
Population Mitochondria Different-Phenotype (%) [11]: 0%
Population Mitotic Cells (%) [11]: 52%
Population Normal (%) [11]: 38%
Population Pyknosed Nuclei (%) [11]: 10%
Population Tubulin-Different-Phenotype (%) [11]: 2%
Total Cell Count [11]: 2935
Population Apoptotic (%) [12]: 100%
Population Fragmented Nuclei (%) [12]: 28%
Population Healthy Nuclei (%) [12]: 65%
Population Hoechst High Intensity Objects (%) [12]: 25%
Population Membrane Permeable-Phenotype (%) [12]: 15%
Population Mitochondria Different-Phenotype (%) [12]: 9%
Population Mitotic Cells (%) [12]: 0%
Population Normal (%) [12]: 74%
Population Pyknosed Nuclei (%) [12]: 6%
Population Tubulin-Different-Phenotype (%) [12]: 81%
Total Cell Count [12]: 66
